Assay [1] deals with Staphylococcus aureus. Nature of the assay: Antimicrobial activity against Staphylococcus aureus ATCC 29213 at 200 ug/disk. Type of assay: functional. The following applies: read-out: IZ. The method, boiled down:
(§1)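 Standard disk diffusion assay with 200 µg of compound applied per disk. Activity was read as the diameter (mm) of the zone of growth inhibition around the disk.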

The subject of assay [2] is Candida albicans. In words: Antimicrobial activity against Candida albicans ATCC 90029 at 200 ug/disk. Type of assay: functional, organism-based. The method in brief: as §1
In assay [3] the test system is Bacillus subtilis. Nature of the assay: Antimicrobial activity against Bacillus subtilis ATCC 6051 at 200 ug/disk. It is filed as functional. To be noted: read-out: IZ. The method in brief: as §1

Activity calls are given as the source filed them. No cut-off for these calls is given here.

Turning to `C=C(CO)[C@@]12O[C@@H]1[C@@]1(C)C(=C[C@H]2O)C=CC[C@@H]1C` [PHOMADECALIN A], the zone of inhibition at 200 µg/disc turned out to be 10 mm in assay [1] and 18 mm in assay [3]. The result in assay [2] was inactive.

As to `C=C(COC(C)=O)[C@@]12O[C@@H]1[C@@]1(C)C(=C[C@H]2O)C=C[C@@H](O)[C@@H]1C` [PHOMADECALIN B], the zone of inhibition at 200 µg/disc in assay [1] was found to be 8 mm; in assay [3] it was 10 mm. Also, the outcome in assay [2] was inactive.

As for `C=C(CO)[C@@]12O[C@@H]1[C@@]1(C)C(=C[C@H]2O)C=CC(=O)[C@@H]1C` [PHOMADECALIN C], the zone of inhibition at 200 µg/disc in assay [3] came to 12 mm.

For the molecule `C=C(CO)[C@@]12O[C@@H]1[C@@]1(C)C(=C[C@H]2O)C=C[C@@H](O)[C@@H]1C` [PHOMADECALIN D], the values for the zone of inhibition at 200 µg/disc in assay [1] and in assay [3] were 8 mm and 9 mm, respectively. In addition, the result in assay [2] was inactive.

(Values after ChEMBL document CHEMBL1148107, “Phomadecalins A-D and phomapentenone A: new bioactive metabolites from Phoma sp. NRRL 25697, a fungal colonist of Hypoxylon stromata” (2002).)
